Compounds with a hit are over-represented: about 5.1% of the library has one in this group of screens.
Hsp90 inh: displaces geldanamycin probe from tumor Hsp90; NCI-N417 lysate Hsp90, Cy3B-geldanamycin FP displacement; inhibition, % at 30 µM; hit rate 0.35% among 64,000; AID 429;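 active = inhibition above 50%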;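 also: 0% = tracer plus lysate wells and 100% = tracer alone without lysate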
M1 antag: M1 muscarinic receptor (rat) antagonism | CHO-M1 cells, Fluo-4 calcium, ACh EC80 antagonist mode; hits give low values | B-score at 10 µM | hit rate 3.4% among 64,000 | AID 628;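 active = calcium fluorescence response, raw or row-and-column corrected B-score, differing from the plate sample mean either way at a set confidence level, mostly lower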
M1 agonist: activates the M1 muscarinic receptor. CHO-M1 cells, Fluo-4 calcium fluorescence, agonist mode; hits give high values. B-score at 10 µM. hit rate 3% among 64,000;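 active = fluorescence rise, raw or as B-score row- and column-corrected plate score, outside the 99.7% band of its plate's samples, either direction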
BAP1 inh: inhibitors of human BAP1 deubiquitinase. hit rate 0.48% among 72,000. calls only at 20 µM. recombinant BAP1, Ub-AMC hydrolysis fluorescence kinetic; hits give low values. Q92560;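 active = activity remaining at or below 50% of control, provided the compound also passes the data quality filters; inactive = the rest, including low values that fail the filters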;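 also: 100% = DMSO wells rate and 0% = substrate alone blank rate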
Target sequence (Q92560 whole entry, looked up): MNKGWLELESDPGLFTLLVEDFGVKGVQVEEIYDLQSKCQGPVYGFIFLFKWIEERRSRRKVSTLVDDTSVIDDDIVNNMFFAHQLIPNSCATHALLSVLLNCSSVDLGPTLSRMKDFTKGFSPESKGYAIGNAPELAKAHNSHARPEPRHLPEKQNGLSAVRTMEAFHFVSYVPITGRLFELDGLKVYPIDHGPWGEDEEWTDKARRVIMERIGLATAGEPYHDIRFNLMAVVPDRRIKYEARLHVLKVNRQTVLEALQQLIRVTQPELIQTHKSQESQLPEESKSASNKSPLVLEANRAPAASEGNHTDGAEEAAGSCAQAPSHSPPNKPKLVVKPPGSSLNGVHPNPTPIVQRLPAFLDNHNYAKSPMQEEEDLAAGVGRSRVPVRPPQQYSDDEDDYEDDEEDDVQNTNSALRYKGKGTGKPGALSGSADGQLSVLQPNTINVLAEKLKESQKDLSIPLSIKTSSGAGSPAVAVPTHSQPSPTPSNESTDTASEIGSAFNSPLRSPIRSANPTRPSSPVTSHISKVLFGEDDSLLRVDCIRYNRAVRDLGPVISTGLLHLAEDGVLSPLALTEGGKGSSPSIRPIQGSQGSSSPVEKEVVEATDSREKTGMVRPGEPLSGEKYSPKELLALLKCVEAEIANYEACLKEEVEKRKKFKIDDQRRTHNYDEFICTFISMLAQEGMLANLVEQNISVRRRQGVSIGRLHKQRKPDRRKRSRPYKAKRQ
Ecoli tolC: growth inhibitors of E. coli BW25113 tolC mutant; OD615; growth inhibition, % at 10 µM (by protocol); hit rate 2.2% among 65,000;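 active = growth inhibition at or above a cutoff equal to the mean over every tested compound plus 3 SD, cut at about 60% in these data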;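 also: growth measured after 20 h incubation at 37 °C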
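test system = E. coli BW25113 ΔtolC::kan bacteria | medium = LB with kanamycin 50 µg/mL | signal = OD at 615 nm | schedule = 37 °C, 20 h exposure | evaluation = % inhibition of E. coli growth | compound dosing = one dose of 10 µM final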
Ecoli WT expand: blocks growth of wild type E. coli BW25113; AID 710; OD600 absorbance; hit rate 0.15% among 98,000; growth inhibition, % at 100 µM;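 active = growth inhibition above about 50% at one test dose, limit read from the data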;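 also: growth measured after 20 h incubation at 37 °C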
M1 antag confirm: M1 muscarinic receptor (rat) antagonism, confirmed; shares compounds with M1 antag; CHO-M1 cells, Fluo-4 calcium, ACh EC80 antagonism; hits give low values; calcium response (max-min fluorescence) at 10 µM; hit rate 43% among 1,700; AID 677;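 active = calcium response below the same-plate mean of wells given acetylcholine alone at its 80%-effect dose, minus 3 SD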;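 also: raw fluorescence intensity difference in arbitrary instrument units and not normalized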
mGluR4 antag: mGluR4 (human) activity, M1 antagonist secondary assay; CHO-mGluR4 calcium flux, Fluo-4 fluorescence, glutamate EC80; hits give low values; shares compounds with M1 antag; fluorescence response (max-min) at 10 µM; hit rate 0.9% among 1,700; AID 678;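 active = fluorescence response below the plate's average for near-maximal glutamate wells, less 3 SD of those wells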;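 also: raw unnormalized fluorescence span taken in the window right after glutamate addition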
The depositor's hits bear a star; i = inactive; / = no result shown.

SMILES | Hsp90 inh | M1 antag | M1 agonist | BAP1 inh | Ecoli tolC | Ecoli WT expand | M1 antag confirm | mGluR4 antag
Cc1nn(Cc2ccccc2Cl)c2sc(C(=O)NCCCn3ccnc3)cc12 | -4 | -7.9* | -1.3 | i | 2 | 3 | 287* | 186
CCCCC(CC)CNC(=O)c1ccccc1Cl (stereo not given) | / | / | / | i | / | / | / | /
Cn1c(-c2cc3ccc(OC(=O)C(C)(C)C)cc3oc2=O)nc2ccccc21 | / | / | / | / | / | 4 | / | /
N=c1c(C(=O)NC2CCCC2)cc2c(=O)n3ccccc3nc2n1C1CCCC1 | -8 | 0.7 | 1.9 | / | 0 | 4 | / | /
N=c1sccn1CC(=O)Nc1cc(Cl)ccc1Oc1ccccc1 | / | / | / | / | / | 27 | / | /
CCOC(=O)N1CCC2(CC1)CC(=O)c1c(ccc3oc(C(=O)O)c(C)c13)O2 | -2 | -3.3* | 0.044 | / | -7 | -4 | 668 | 242
NC(=O)COc1ccc(=O)n(-c2ccccc2)n1 | -1 | -2.4* | -0.76 | i | -16 | 0 | 564 | 226
O=C(c1ccc2ccccc2c1)N1CCN(c2ccc([N+](=O)[O-])c(N3CCOCC3)c2)CC1 | / | / | / | / | / | -15 | / | /
CCOC(=O)c1c(C)[nH]c(O)c1C=Nc1ccccc1 | / | / | / | / | / | 5 | / | /
CCOC(=O)C1=C(C)NC(=S)NC1c1ccccc1OC (stereo not given) | / | / | / | i | / | / | / | /
CCOC(=O)c1c(NC(=O)c2cc([N+](=O)[O-])ccc2N2CCCCCC2)sc2c1CCCC2 | / | / | / | i | / | / | / | /
COC(=O)/C=c1/sc2nc3ccccc3n2c1=O | -1 | -2.5* | -0.78 | i | -21 | 5 | 593 | 251
O=C(NCc1cccs1)c1nc2c(nnn2Cc2ccc(F)cc2)c(=O)[nH]1 | 1 | / | / | i | 30 | -22 | / | /
CCOc1ccccc1-c1nc(-c2ccc(C)nc2OC)no1 | -2 | -0.78* | -0.066 | i | 8 | -3 | 663 | 237
COc1ccc(C(=O)Nc2ccc(S(=O)(=O)Nc3nccc(C)n3)cc2)cc1OC | / | / | / | / | / | 8 | / | /
O=C(c1ccc(S(=O)(=O)N2CCCCC2)cc1)N1CCCc2ccccc21 | -2 | 0.9 | 0.0017 | i | 13 | 1 | / | /
O=C1CSC(c2ccccc2F)N1CCN1CCCCC1 (stereo not given) | -1 | -2.8* | -0.034 | i | -15 | -4 | 481* | 230
COc1ccc(N2CCN(S(=O)(=O)c3ccc(Br)s3)CC2)cc1 | 1 | -18* | 0.17 | i | -21 | 0 | 675 | 251
Cn1c(CCN2CCCCC2)nc2cc(NC(=O)Nc3ccccc3)ccc21 | 0 | -4.4* | 0.4 | i | -10 | 4 | 194* | 188
CN(C)CCOC(=O)C1(c2ccccc2)CCOCC1 | -2 | -3.2* | -1.4 | i | -17 | -3 | 362* | 202
O=C(Cc1ccc(Cl)cc1)Nc1c[nH]c(=O)[nH]c1=O | / | / | / | i | / | / | / | /
Cc1ccc2oc(=O)c3cnn(CC(=O)Nc4ccccc4N4CCN(C)CC4)c3c2c1 | 1 | -16* | 0.054 | i | 9 | -3 | 252* | 259
COc1ccccc1-c1noc(-c2ccccc2)n1 | -2 | -17* | -0.0044 | i | 12 | 8 | 506* | 263
c1ccc(CCNc2ncnc3nc[nH]c23)cc1 | -7 | -1.1 | -1.1 | i | 1 | 1 | / | /
Nc1ccc(N2CCN(CCO)CC2)cc1 | / | / | / | i | / | / | / | /
SMILES | Hsp90 inh | M1 antag | M1 agonist | BAP1 inh | Ecoli tolC | Ecoli WT expand | M1 antag confirm | mGluR4 antag
CC(=O)c1ccccc1NS(=O)(=O)c1c(C)nn(-c2ccccc2)c1C | -7 | -3.4* | -0.87 | i | 30 | 2 | 569 | 241
CN1c2ccccc2N(C)C1(C)c1ccc(C2(C)N(C)c3ccccc3N2C)cc1 | / | / | / | i | / | / | / | /
COc1ccccc1CNc1ccc(N2CCCCC2)cc1 | 7 | -4.4* | -0.0024 | i | 21 | 8 | 318* | 244
Cc1c(C(=O)NCCN2CCOCC2)oc2ccc(S(=O)(=O)N3CCCCCC3)cc12 | / | -1.5 | -0.0033 | / | 14 | 3 | / | /
CC(C)(C)C(=O)[C@@H]1[C@@H]2C(=O)N(c3ccc4c(c3)OCCO4)C(=O)[C@@H]2C2c3ccccc3C=CN21 (stereo not given in full) | -6 | 0.24 | -0.3 | i | 15 | 3 | / | /
CC(=O)C1=C(C)NC(SCC(=O)c2ccc(F)cc2)=C(C#N)C1c1ccco1 (stereo not given) | -7 | -0.42 | -0.48 | i | 26 | -9 | / | /
Cc1ccc(Cn2c(CN3CC(C)OC(C)C3)nc3c2c(=O)[nH]c(=O)n3C)cc1 (stereo not given) | -4 | -5.2* | 0.036 | i | -1 | 3 | 546 | 183
Cc1ccc(S(=O)(=O)c2cc3c(=O)n4cccc(C)c4nc3n(Cc3ccco3)c2=N)cc1C | 0 | 0.62 | 0.76 | i | 4 | / | / | /
COc1ccc2c(c1)Sc1ccccc1N2CCN(C)C | 5 | -8.6* | 0.44 | i | 9 | 7 | 114* | 247
COCC(COCCCNC(=O)Nc1ccc(Br)cc1)OC (stereo not given) | 0 | -1.6* | -0.34 | i | -2 | -17 | 553 | 214
Cn1c(=O)c2c(nc(NCCCO)n2C)n(C)c1=O | / | / | / | i | / | / | / | /
CN1CCN(C2=Nc3ccccc3Oc3ccc(Cl)cc32)CC1 | 3 | -13* | 0.27 | i | 7 | / | 15* | 267
COc1cccc(-c2nc(-c3ccccn3)no2)c1 | / | / | / | / | / | 13 | / | /
Nc1nc(CN2CCCCCC2)nc(Nc2ccccc2)n1 | / | / | / | / | / | 9 | / | /
COc1ccc(C2CC(C(F)(F)F)n3nc(C(=O)NCc4cccs4)cc3N2)cc1 (stereo not given) | / | / | / | i | / | / | / | /
Cc1ccc(Nc2cc(C)nn2-c2nc(C)cc(C)n2)cc1 | -2 | -0.029 | 0.19 | i | 13 | -5 | / | /
Cc1ccc(C)c(Cn2nnc3c(=O)[nH]c(C(=O)NCc4ccco4)nc32)c1 | -8 | -2.4* | -0.83 | i | 19 | 3 | 560 | 251
O=C(CSc1nc2cc(Cl)ccc2s1)NC(=O)NCc1ccco1 | -6 | -2.1* | -1.2 | i | -1 | -10 | 629 | 255
C=CCn1cnc2c(c1=O)c1nc3ccccc3nc1n2-c1ccc(C)cc1 | 1 | 1.2 | 0.24 | i | 0 | 2 | / | /
CC(=O)c1ccc(C(=O)Nc2nc3c(s2)CCCC3)cc1 | / | / | / | i | / | / | / | /
CCNS(=O)(=O)c1ccc(NC(=O)Cc2ccc(F)cc2)cc1 | -5 | -5.5* | 0.056 | i | 9 | 15 | 561* | 197
CSc1ccc(C(C(C(=O)c2cccs2)N2CCOCC2)N2CCOCC2)cc1 (stereo not given) | -4 | -3.4* | 0.64 | i | 9 | -7 | 537 | 170
O=C(O)C1Cc2c([nH]c3ccccc23)C(c2ccccc2O)N1 (stereo not given) | / | / | / | i | / | / | / | /
COc1cc(-c2cc(C(=O)N3CCN(c4ccccn4)CC3)c3ccccc3n2)cc(OC)c1OC | -2 | -3.8* | 4.5 | i | 3 | -12 | 697 | 213

High-throughput results deposited in PubChem BioAssay by several laboratories.
